From ChEMBL document CHEMBL4342471, “Discovery of Thieno[2,3-d]pyrimidine-Based Hydroxamic Acid Derivatives as Bromodomain-Containing Protein 4/Histone Deacetylase Dual Inhibitors Induce Autophagic Cell Death in Colorectal Carcinoma Cells” (J Med Chem, 2020)
Active and inactive are the calls of the source. The calls are words filed in the database; no cut-off is given here.

Legend:
HCT-116 [1] = experiment: Induction of apoptosis in human HCT116 cells assessed as early apoptotic cells at 0.5 uM by Annexin-V FITC/propidium iodide staining-based flow cytometry (reference value: 2.8 %); format: functional
HCT-116 [2] = experiment: Inhibition of colony formation in human HCT116 cells at 0.2 to 0.5 uM incubated for 24 hrs; format: functional, cell-based
Method in brief: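 HCT-116 colony formation assessed after treatment at 0.2 or 0.5 µM.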

[3] = Tmax in Sprague-Dawley rat at 30 mg/kg, po measured up to 1440 mins by UPLC-QTOF/MS analysis; format: ADME, organism-based; details: in vivo
[4] = Toxicity in BALB/cAnNCrl mouse xenografted with human HCT116 cells assessed as effect on spleen morphological changes at 15 to 30 mg/kg, po administered on day 1 to day 19 measured on day 19 by hematoxylin and eosin staining based assay; format: organism-based; details: in vivo
Method in brief: (§1)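 HCT-116 xenograft mice dosed orally at 15 or 30 mg/kg for 19 days, saline as vehicle control; body weights tracked, and main organs sectioned and H&E-stained at study end.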

Mus musculus [5] = experiment: In vivo inhibition of HDAC in BALB/cAnNCrl mouse xenografted with human HCT116 cells assessed as increase in acetylated histone H3 level in tumor tissue at 15 to 30 mg/kg, po administered on day 1 to day 19 measured on day 19 by immunohistochemical analysis; format: functional, organism-based
Method in brief: (§2)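 HCT-116 xenograft mice were dosed orally at 15 or 30 mg/kg, or 30 mg/kg for reference agents, for 19 days, with vehicle or saline controls. Tumor sections were stained for Ki-67, c-Myc, Ac-H3, BRD4, LC3-II, LIFR and p-STAT3 by immunohistochemistry, and TUNEL staining was used as the apoptosis marker.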

HCT-116 [6] = experiment: Induction of apoptosis in human HCT116 cells assessed as apoptotic cells at 0.2 uM by Annexin-V FITC/propidium iodide staining-based flow cytometry (reference value: 6.3 +/- 0.4 %); format: functional
[7] = target: T1, Bromodomain-containing protein 4 (Homo sapiens, UniProt O60885); experiment: Inhibition of BRD4 in human HCT116 cells assessed as induction of autophagy by measuring p62 degradation at 0.5 uM measured after 24 hrs by Western blot analysis; format: cell-based
[8] = target: Bromodomain-containing protein 3 (Homo sapiens, UniProt Q15059); experiment: Inhibition of human recombinant His-tagged BRD3 BD1 domain expressed in Escherichia coli BL21(DE3)-R3-pRARE2 cells by AlphaScreen assay
HCT-116 [9] = experiment: Antitumor activity against human HCT116 cells xenografted in BALB/cAnNCrl mouse assessed as reduction in tumor volume by measuring T/C ratio at 15 mg/kg, po administered on day 1 to day 19 relative to control; format: functional
Method in brief: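 HCT-116 xenografts in mice were given the test agent orally at 15 or 30 mg/kg, with a saline control group, over 19 days. Tumor volume was followed during treatment and tumors were weighed at the end. Body weight was monitored. Inhibition is expressed as treatment-to-control (T/C) ratio.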

SW-620 = experiment: Antiproliferative activity against human SW620 cells assessed as reduction in cell viability measured after 24 to 48 hrs by MTT assay; format: functional, cell-based
HCT-116 [10] = experiment: Effect on histone H3 expression level in human HCT116 cells at 0.2 to 0.5 uM measured after 24 hrs by Western blot analysis; format: functional, cell-based
[11] = target: T1, Bromodomain-containing protein 4; experiment: Inhibition of BRD4 in human HCT116 cells transfected with GFP-LC3 assessed as induction of autophagy by measuring increase in LC3 puncta at 0.5 uM measured after 24 hrs by confocal fluorescence microscopy; format: cell-based
Method in brief: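 HCT-116 cells transfected with GFP-LC3 plasmid, then incubated 24 h with 0.5 µM test agent; LC3 puncta (autophagosomes) imaged by confocal fluorescence microscopy.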

[12] = target: T1, Bromodomain-containing protein 4; experiment: Inhibition of GST-tagged BRD4 bromodomain (unknown origin) using biotinylated histone H4KAc peptide (1 to 21 residues) as substrate by HTRF assay
HCT-116 [13] = experiment: Antitumor activity against human HCT116 cells xenografted in BALB/cAnNCrl mouse assessed as increase in TUNEL positive apoptotic nuclei in tumor tissue at 15 to 30 mg/kg, po administered on day 1 to day 19 measured on day 19 by TUNEL assay; format: functional, organism-based; method in brief: as §2
Histone deacetylase 2 = Histone deacetylase 2 (Homo sapiens, UniProt Q92769)
HCT-116 [14] = experiment: Induction of apoptosis in human HCT116 cells assessed as viable cells at 0.5 uM by Annexin-V FITC/propidium iodide staining-based flow cytometry (reference value: 93.4 %); format: functional; details: read-out: Activity
[15] = Toxicity in BALB/cAnNCrl mouse xenografted with human HCT116 cells assessed as effect on heart morphological changes at 15 to 30 mg/kg, po administered on day 1 to day 19 measured on day 19 by hematoxylin and eosin staining based assay; format: organism-based; details: in vivo; method in brief: as §1
[16] = Toxicity in BALB/cAnNCrl mouse xenografted with human HCT116 cells assessed as effect on liver morphological changes at 15 to 30 mg/kg, po administered on day 1 to day 19 measured on day 19 by hematoxylin and eosin staining based assay; format: organism-based; details: in vivo; method in brief: as §1
[17] = Toxicity in BALB/cAnNCrl mouse xenografted with human HCT116 cells assessed as effect on lung morphological changes at 15 to 30 mg/kg, po administered on day 1 to day 19 measured on day 19 by hematoxylin and eosin staining based assay; format: organism-based; details: in vivo; method in brief: as §1
[18] = target: T1, Bromodomain-containing protein 4; experiment: Inhibition of human recombinant His-tagged BRD4 BD1 domain using H-SGRGK(Ac)GGK(Ac)GLGK-(Ac)GGAK(Ac)RHRK(Biotin)-OH as substrate preincubated with enzyme for 30 mins followed by substrate addition measured after 30 mins by AlphaScreen assay
[19] = target: T1, Bromodomain-containing protein 4; experiment: Inhibition of BRD4 in human HCT116 cells assessed as induction of autophagy by measuring increase in cleavage of LC3-I to LC3-II measured after 24 hrs by Western blot analysis; format: cell-based
Mus musculus [20] = experiment: Downregulation of Ki67 expression in tumor tissue of BALB/cAnNCrl mouse xenografted with human HCT116 cells at 15 to 30 mg/kg, po administered on day 1 to day 19 measured on day 19 by Ki67-staining based immunohistochemical analysis; format: functional, organism-based; method in brief: as §2
Mus musculus [21] = experiment: Increase in phosphorylated STAT3 expression in tumor tissue of BALB/cAnNCrl mouse xenografted with human HCT116 cells at 15 to 30 mg/kg, po administered on day 1 to day 19 measured on day 19 by immunohistochemical analysis; format: functional, organism-based; method in brief: as §2
[22] = target: Bromodomain testis-specific protein (Homo sapiens, UniProt Q58F21); experiment: Inhibition of human recombinant His-tagged BRDT BD1 domain expressed in Escherichia coli BL21(DE3)-R3-pRARE2 cells by AlphaScreen assay
HCT-116 [23] = experiment: Induction of cell cycle arrest in human HCT116 cells assessed as cell accumulation at sub-G1 phase at 0.2 to 0.5 uM by flow cytometry; format: functional, cell-based
Method in brief: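 HCT-116 cells treated at 0.2 or 0.5 μM were analysed for cell cycle by flow cytometry, with the sub-G1 population scored.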

[24] = Half life in Sprague-Dawley rat at 30 mg/kg, iv administered as bolus dose measured up to 1440 mins by UPLC-QTOF/MS analysis; format: ADME, organism-based; details: in vivo

Sequence of Histone deacetylase 2 (Q92769 whole entry): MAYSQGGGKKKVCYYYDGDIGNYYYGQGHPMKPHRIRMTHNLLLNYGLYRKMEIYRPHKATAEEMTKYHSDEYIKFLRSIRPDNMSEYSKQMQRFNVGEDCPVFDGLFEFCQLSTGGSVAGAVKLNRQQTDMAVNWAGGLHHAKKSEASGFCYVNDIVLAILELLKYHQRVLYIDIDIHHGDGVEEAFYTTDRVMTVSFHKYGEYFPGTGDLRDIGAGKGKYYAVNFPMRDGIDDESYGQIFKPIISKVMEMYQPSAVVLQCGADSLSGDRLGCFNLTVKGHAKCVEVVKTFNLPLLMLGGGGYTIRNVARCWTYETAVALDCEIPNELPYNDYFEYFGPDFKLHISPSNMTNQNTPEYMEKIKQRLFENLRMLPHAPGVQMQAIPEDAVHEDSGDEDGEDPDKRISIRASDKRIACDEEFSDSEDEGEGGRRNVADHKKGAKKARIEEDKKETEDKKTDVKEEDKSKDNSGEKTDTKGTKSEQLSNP
Sequence of Bromodomain-containing protein 3 (Q15059 whole entry, the tested form may be a part): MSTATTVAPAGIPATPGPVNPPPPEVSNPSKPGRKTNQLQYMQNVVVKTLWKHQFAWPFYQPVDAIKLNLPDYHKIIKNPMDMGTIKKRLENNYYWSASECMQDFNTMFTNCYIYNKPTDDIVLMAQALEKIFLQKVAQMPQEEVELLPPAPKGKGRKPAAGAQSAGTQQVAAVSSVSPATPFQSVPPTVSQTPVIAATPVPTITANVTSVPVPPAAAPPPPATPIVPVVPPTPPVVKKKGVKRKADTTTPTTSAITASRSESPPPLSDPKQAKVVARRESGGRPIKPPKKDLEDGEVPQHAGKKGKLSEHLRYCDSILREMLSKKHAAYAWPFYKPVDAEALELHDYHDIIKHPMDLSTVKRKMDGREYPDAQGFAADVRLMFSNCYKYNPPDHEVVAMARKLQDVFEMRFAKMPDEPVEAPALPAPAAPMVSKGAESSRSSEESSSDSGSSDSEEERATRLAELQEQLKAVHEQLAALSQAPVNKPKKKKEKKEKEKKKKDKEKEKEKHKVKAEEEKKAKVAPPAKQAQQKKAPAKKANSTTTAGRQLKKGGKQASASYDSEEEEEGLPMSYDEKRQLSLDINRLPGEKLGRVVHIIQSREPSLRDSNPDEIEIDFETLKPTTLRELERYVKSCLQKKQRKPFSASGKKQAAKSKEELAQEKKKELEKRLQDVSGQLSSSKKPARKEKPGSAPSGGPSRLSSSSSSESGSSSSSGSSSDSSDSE

Cc1cc(-c2nc3sc4c(c3c(=O)[nH]2)CCN(C)C4)cc(C)c1OCCCCCC(=O)NO
Activity (HCT-116 [1]): 9.54% | inhibition (HCT-116 [2]): Active | Tmax [3]: 1.53 h | Activity [4]: Non-Toxic | inhibition (Mus musculus [5]): Active | Activity (HCT-116 [6]): 33.2% | inhibition [7]: Active | IC50 [8]: > 20 µM | T/C (HCT-116 [9]): 42.7% | IC50 (SW-620): 1.78 µM | Activity (HCT-116 [10]): inactive | inhibition [11]: Active | IC50 [12]: 0.71 µM | Activity (HCT-116 [13]): Active | IC50 (Histone deacetylase 2): 0.058 µM | viability at 0.5 µM (HCT-116 [14]): 44.9% | Activity [15]: Non-Toxic | Activity [16]: Non-Toxic | Activity [17]: Non-Toxic | IC50 [18]: 1.1 µM | inhibition [19]: Dose-dependent effect | inhibition (Mus musculus [20]): Active | Activity (Mus musculus [21]): inactive | IC50 [22]: > 20 µM | Activity (HCT-116 [23]): Active | half-life [24]: 2.48 h
